MEKK2mut PB1 HTS – signal of MEK5 binding to mutant human MEKK2 PB1 domain | bead flow cytometry, Alexa488-MEK5 binding to MEKK2 mutant | percent response, % at 10 µM | AID 1530 | 290,000 compounds, 0.35% hits; in the data active = percent response above about 24%, passing the limit was not always enough
Beta2AR agonist – activates human beta-2 adrenergic receptor causing internalization; AID 504454; response, % (no concentration beside the values); P07550; Am2.2-beta2AR cells, FAP receptor internalization, flow cytometry; 340,000 compounds, 0.43% hits;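 active = response above a set limit, near 3 SD of response in nonfluorescent compounds, cut at about 42% in these data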
Target sequence (P07550 whole entry, looked up): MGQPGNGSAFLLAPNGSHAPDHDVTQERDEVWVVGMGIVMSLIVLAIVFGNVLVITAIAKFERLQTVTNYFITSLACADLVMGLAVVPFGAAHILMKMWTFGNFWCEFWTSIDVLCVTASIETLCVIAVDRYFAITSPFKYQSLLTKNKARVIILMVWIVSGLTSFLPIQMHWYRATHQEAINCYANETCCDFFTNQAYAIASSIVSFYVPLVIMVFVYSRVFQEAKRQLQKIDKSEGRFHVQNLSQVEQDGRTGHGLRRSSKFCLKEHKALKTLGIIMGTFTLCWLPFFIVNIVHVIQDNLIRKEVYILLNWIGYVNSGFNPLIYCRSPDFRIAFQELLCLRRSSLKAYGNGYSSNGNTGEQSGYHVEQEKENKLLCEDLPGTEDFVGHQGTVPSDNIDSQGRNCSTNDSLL
MEKK3 PB1 HTS – raises or lowers MEK5 binding to the human MEKK3 PB1 domain; Q99759; binding response (% of control), % at 10 µM; bead-based flow cytometry, Alexa488-MEK5 binding to MEKK3; actives lie on both sides; 0 = blocked by unlabeled MEK5, 100 = vehicle; 290,000 compounds, 1.4% hits; AID 1529;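 active = binding response more than 3 SD above or below the average of its plate-row segment, actives on both sides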;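 also: Alexa488 bead fluorescence after subtracting the streptavidin-only scavenger bead signal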
MEKK2 WT-MEK5 – raises or lowers MEK5 binding to wildtype human MEKK2 PB1 domain; bead flow cytometry, Alexa488-MEK5 binding to MEKK2 WT; actives lie on both sides; binding response (% of control), % at 10 µM; 290,000 compounds, 1.1% hits; in the data active = binding response below about 67% or above about 130%
Dynein cargo inh – blocks dynein driven cargo transport along microtubules; 3617.4 mouse cells, GR-EGFP nuclear translocation imaging; test concentration mostly 20 µM; stimulated with dexamethasone, 1 µM; stronger effect = lower value; z-score, hits read low; 220,000 compounds, 0.47% hits; AID 1381;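 active = plate z-score of nuclear minus cytoplasmic receptor signal below a set negative limit, without overly bright fluorescence or cell loss, cut at about -3.5 in these data, passing the limit was not always enough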;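 also: z-score of nuclear minus cytoplasmic ring GR-EGFP intensity difference per well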
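medium = tetracycline-free induction medium containing charcoal-stripped FBS | probe or stimulus = dexamethasone, 1.0 µM final | timing = 48 h induction, then 1 h compound, then 30 min agonist, 37 °C | detection = automated 10x imaging of fixed Hoechst-stained cells | read-out basis = nuclear versus cytoplasmic GR-EGFP signal, averaged per well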
ATG4B inhibitor – inhibitors of human ATG4B cysteine protease | AID 504462 | 340,000 compounds, 0.51% hits | ATG4B cleavage of LC3-PLA2, NBD-HPC fluorescence, 1 h | Q9Y4P1 | inhibition, % at 8.33 µM; in the data active = inhibition above about 40%
MEKK2wt confirm – raises or lowers MEK5 binding to wildtype human MEKK2, retest; shares compounds with MEKK3 PB1 HTS; bead flow cytometry, Alexa488-MEK5 binding to MEKK2 WT; actives lie on both sides; binding response (% of control), % at 10 µM; 5,900 compounds, 2.4% hits; AID 1892; in the data active = binding response below about 16% or above about 210%; inactive = in between
MEKK2mut-MEK5 – signal of MEK5 binding to mutant human MEKK2, retest; shares compounds with MEKK3 PB1 HTS; bead flow cytometry, Alexa488-MEK5 binding to MEKK2 mutant; percent response, % at 10 µM; 5,900 compounds, 2% hits; in the data active = percent response mostly above about 71%, no sharp cut-off; inactive = mostly below about 38%;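 also: higher means compound restores mutant binding toward wildtype level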
MEKK3-MEK5 inh – confirmation of inhibitors of MEK5 binding to human MEKK3 | 5,900 compounds, 1.8% hits | bead flow cytometry, Alexa488-MEK5 binding to MEKK3; stronger effect = lower value | AID 1894 | shares compounds with MEKK3 PB1 HTS | binding response (% of control), % at 10 µM;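 active = binding response below 72% of control, or above a set upper limit, though filed actives all read lower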;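 also: 100% = DMSO only wells and 0% = binding blocked by excess unlabeled MEK5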
Numbers without * were called inactive; / = no result given; [ ] = another dose, or the depositor's remark. The list is not random: actives were taken first. Their share in the collection is about 2.9%.

SMILES | MEKK2mut PB1 HTS | Beta2AR agonist | MEKK3 PB1 HTS | MEKK2 WT-MEK5 | Dynein cargo inh | ATG4B inhibitor | MEKK2wt confirm | MEKK2mut-MEK5 | MEKK3-MEK5 inh
Cc1ccc(S(=O)(=O)CC(=O)N(CCCN(C)C)c2nc3ccc(C)cc3s2)cc1 | / | 9 | / | / | / | 0 | / | / | /
O=C(CSc1nnc(-c2ccccc2F)n1C1CC1)Nc1cccnc1Cl | 0 | -4 | 110 | 112 | -0.47 | 0 | / | / | /
CC(Sc1nc(-c2ccccc2)cs1)C(=O)Nc1ccc(Cl)cn1 (stereo not drawn) | 1 | -1 | 149* | 111 | -0.086 | 2 | 110 | -1 | 105
COc1ccc(NC(=O)c2nc[nH]c2C(=O)N[C@@H](C)C(=O)OC(C)(C)C)cc1 | -7 | -2 | 82*[inhibitor] | 101 | -0.11 | 4 | 88 | -9 | 89
CC(=O)N1CCOc2ccc(S(=O)(=O)NC[C@H]3O[C@@H](n4cnc5c(N)ncnc54)[C@H](O)[C@@H]3O)cc21 | / | -4 | / | / | / | 1 | / | / | /
C[C@H](NC(=O)c1ncn(C)c1C(=O)N[C@@H](C)c1ccccc1)c1ccccc1 | / | -3 | / | / | / | -9 | / | / | /
O=C(CS(=O)(=O)Cc1ccccc1)Nc1ccc(S(=O)(=O)N2CCOCC2)cc1 | -1 | 0 | 92 | 95 | 0.28 | -7 | / | / | /
N=c1n(CCN2CCCCC2)c2ccccc2n1CC(O)c1cccc(Br)c1 (stereo not drawn) | 20 | 38 | 97 | 129 | -0.22 | -3 | / | / | /
CCn1nc(C(=O)NCCc2ccc3c(c2)OCCO3)c2ccccc2c1=O | / | -7 | / | / | / | 0 | / | / | /
CC(C)CNC(=O)COC(=O)c1ccc(F)cc1Cl | -10 | 6 | 73*[inhibitor] | 83 | 0.41 | -15 | 106 | 7 | 108
NC1=NC(=O)/C(=C/c2cn(CCC(=O)O)nc2-c2ccc(F)cc2)S1 | 1 | -1 | 129* | 111 | 0.31 | 0 | 98 | -2 | 100
Cc1ccc(NC(=O)C2Cc3ccccc3CN2C(=O)c2ccccc2)cc1Cl (stereo not drawn) | -1 | -4 | 106 | 99 | 0.29 | 38 | / | / | /
COC(=O)CCC(=O)OC1(C)C(=O)C=C2C=C(C3CC3)N(C3CCCC3)C=C2C1=O (stereo not drawn) | 4 | -6 | 122 | 149* | -0.37 | 1 | 100 | 7 | 104
COc1ccc(/C(C)=N/OCC(=O)Nc2nc3ccccc3s2)cc1 | -1 | 1 | 95 | 102 | -0.42 | 4 | / | / | /
COC(=O)c1ccc(-c2nn(C)c(=O)c3ccccc23)cc1 | -6 | -2 | 96 | 97 | 0.055 | 17 | / | / | /
CC(C)C(NC(=O)Cc1ccccc1)C(=O)N1CCN(c2cccc(Cl)c2)CC1 (stereo not drawn) | / | 9 | / | / | / | -4 | / | / | /
O=[N+]([O-])c1ccc(O)c(C(C#Cc2ccccc2)N2CCOCC2)c1 (stereo not drawn) | -13 | 1 | 67*[inhibitor] | 77 | -1.1 | -6 | 105 | 4 | 105
CC1=C(C(=O)OCC(C)C)C(c2ccccc2Cl)NC(=O)N1C (stereo not drawn) | 12 | -2 | 105 | 106 | -1.4 | 10 | / | / | /
COc1ccc(SC[C@H](CC(C)C)N2CCN(CCc3ccccc3)CCC2=O)cc1 | 10 | 9 | 106 | 137* | 0.15 | 2 | 124 | 14 | 104
COCc1nnc(NS(=O)(=O)c2ccc(C)cc2)s1 | -16 | -1 | 0.0*[inhibitor] | 0.0*[inhibitor] | 0.22 | -11 | 99 | -2 | 99
C[C@]12CCC3C(CC[C@H]4CCCC[C@]34C)C1CC[C@@]2(O)CNCCO (stereo partly drawn) | 27* | 28 | 105 | 139* | / | -2 | 130 | 20 | 107
Cn1c(=O)c(/C=C/c2ccc(F)cc2)nc2ccccc21 | -10 | 0 | 81 | 55*[inhibitor] | 0.76 | 0 | 78 | -7 | 97
Cc1cccc(-n2ccnc2SCC(=O)c2c(N)n(C3CC3)c(=O)[nH]c2=O)c1C | / | 0 | / | / | / | 0 | / | / | /
O=C(NCCN1CCOCC1)C1CCN(S(=O)(=O)N2CCCC2)CC1 | 1 | 0 | 105 | 99 | -0.53 | -4 | / | / | /
CN1CCN(C(=O)CN(C)S(=O)(=O)c2ccc(F)cc2)CC1 | -4 | -1 | 99 | 97 | / | 2 | / | / | /
SMILES | MEKK2mut PB1 HTS | Beta2AR agonist | MEKK3 PB1 HTS | MEKK2 WT-MEK5 | Dynein cargo inh | ATG4B inhibitor | MEKK2wt confirm | MEKK2mut-MEK5 | MEKK3-MEK5 inh
O=C(c1cc(-c2ccc(Cl)cc2)n(-c2ccc(Cl)c(Cl)c2)n1)N1CCOCC1 | 12 | 30 | 108 | 106 | 0.56 | 3 | / | / | /
Cc1ccc(/C=C/C(=O)c2c(C)cc(C)[nH]c2=O)cc1 | -1 | 11 | 94 | 95 | -1.6 | 1 | / | / | /
Cc1ccc(NC(=O)C2CCCN2S(=O)(=O)c2ccc3c(c2)n(C)c(=O)c(=O)n3C)cc1 (stereo not drawn) | -4 | 6 | 95 | 96 | -0.2 | -4 | / | / | /
CC(C)C[C@@H](C(=O)NC1CCN(Cc2ccccc2)CC1)N1C(=O)N2CCc3c([nH]c4ccccc34)[C@@]2(C)C1=O | 20 | 33 | 108 | 142* | / | -39 | 135 | 26 | 109
Fc1ccccc1/C=C/c1ccc2ccccc2n1 | 5 | -9 | 130* | 108 | 0.19 | 19 | 101 | -4 | 99
CCc1ccc2nc(NC(=O)CN3C(=O)NC4(CCCC4)C3=O)sc2c1 | / | 21 | / | / | / | -4 | / | / | /
CCOc1ccc(N(C(=O)Nc2ccccc2)C2=NCCC2)cc1 | 1 | -8 | 100 | 101 | 0.37 | -5 | / | / | /
CCCCCCCNC(=O)C1(CC2CC(c3cccc(Br)c3)=NO2)CCNCC1 (stereo not drawn) | 23 | 27 | 107 | 191* | / | 2 | 143 | 17 | 107
Cn1cnc2cc(NC(=O)c3cccs3)ccc21 | -41 | -12 | 97 | 99 | 0.27 | -23 | / | / | /
COc1ccc(-c2c[n+](CC(=O)c3ccccc3)c3n2CCCCC3)cc1 | 2 | -1 | 94 | 113 | -0.58 | -4 | / | / | /
O=C1CC(c2ccc3c(c2)OCCO3)Oc2ccc([N+](=O)[O-])cc21 (stereo not drawn) | 17 | 9 | 109 | 134* | / | 2 | 93 | -27 | 95
O=C(/C=C/c1c[nH]c2ccccc12)c1ccccc1 | 0 | 13 | 136* | 103 | 0.59 | 3 | 106 | 0 | 106
O=C(/C=C/c1ccc(F)cc1)c1ccc(N2CCOCC2)cc1 | 18 | 0 | 125 | 113 | -0.76 | -1 | / | / | /
COC(=O)CSc1nc(-c2ccccc2)cc(-c2ccco2)c1C#N | 5 | 8 | 125* | 123 | 4.1 | -9 | 106 | 4 | 106
COc1ccc2c(CSc3nc4nc(C)cc(C)n4n3)cc(=O)oc2c1 | 6 | 14 | 122* | 123 | -0.73 | 0 | 97 | -3 | 100
CCOC(=O)c1nc2sc(C)c(C)c2c(=O)[nH]1 | 1 | 2 | 104 | 103 | -0.33 | 2 | / | / | /
